Assay [1] concerns HEK293T cells. It is filed as cell-based, human. Particulars: 500 nM anisomycin 1 h. Summed up: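 HEK293T cells were transiently transfected (polyethyleneimine) with FLAG-MLXIPL or TACC1 plasmid. Where indicated, cells were pre-treated with 50 μM SB203580 for 1 h at 37 °C, then given 500 nM anisomycin or 0.001% DMSO vehicle for 1 h at 37 °C. Lysates were clarified and equal protein (BCA) resolved on 5% gels with […] Phos-tag plus 50 μM MnCl2, or by standard SDS-PAGE, then immunoblotted.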

Assay [2] concerns HEK293T cells. Description: MS analysis of TACC1 / MLXIPL phosphopeptides isolated from HEK293T cells. It is filed as cell-based, human. Particulars: serum-starved, 500 nM trametinib pre-treatment 1 h, EGF 5 min.

Turning to `COc1ccc(C[C@H]2NC[C@H](O)[C@H]2OC(C)=O)cc1` [Anisomycin, anisomycin], in the assay with HEK293T cells [1], the “phosphorylation of TACC1 (mobility shift)” value is reported as “did not induce phosphorylation”.

For `C[S+]([O-])c1ccc(-c2nc(-c3ccncc3)c(-c3ccc(F)cc3)[nH]2)cc1` (stereo not drawn) [SB203580], in the assay with HEK293T cells [1] (50 μM SB203580 pre-treatment 1 h), the “anisomycin-induced MLXIPL phosphorylation (mobility shift)” value was “partly dependent on p38α/β”.

Turning to `CC(=O)Nc1cccc(-n2c(=O)n(C3CC3)c(=O)c3c(Nc4ccc(I)cc4F)n(C)c(=O)c(C)c32)c1` [trametinib], the “EGF-stimulated TACC1 Ser231 phosphorylation” value with HEK293T cells [2] is on record as “blocked”.

These data come from publication PMC10691213 (Proceedings of the National Academy of Sciences of the …, 2023).
